Screening results from PubChem.
Most compounds without a hit are left out; they make up all but 1.6% or so of the library.
NR2E3 ag-1: inhibitors of NR2E3-RetCOR corepressor binding, primary screen, NR2E3 agonist project, biochemical, TR-FRET, GST-NR2E3, biotin-RetCOR; AID 2300, 2010; 1536-well; actives 0.12% (n = 320,000); inhibition of corepressor binding, % at 4.78 µM;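 active means percent inhibition above the cutoff of mean plus 3 SD of all tested compounds, set per screening campaign, cut at about 20% in these data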;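 further: 0% = DMSO wells and 100% = biotin wells as full block of FRET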
Target sequence (Q9Y5X4 whole entry, looked up): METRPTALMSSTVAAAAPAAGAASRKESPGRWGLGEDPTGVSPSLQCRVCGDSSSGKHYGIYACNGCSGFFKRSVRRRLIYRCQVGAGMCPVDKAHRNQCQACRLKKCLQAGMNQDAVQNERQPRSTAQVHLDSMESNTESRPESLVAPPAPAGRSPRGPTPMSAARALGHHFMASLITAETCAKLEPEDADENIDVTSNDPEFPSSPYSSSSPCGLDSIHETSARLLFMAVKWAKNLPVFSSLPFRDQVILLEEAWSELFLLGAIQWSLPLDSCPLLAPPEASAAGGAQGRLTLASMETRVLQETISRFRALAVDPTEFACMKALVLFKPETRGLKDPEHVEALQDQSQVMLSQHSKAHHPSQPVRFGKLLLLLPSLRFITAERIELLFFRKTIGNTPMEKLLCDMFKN
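System: GST-tagged NR2E3 plus biotinylated RetCOR corepressor; Amount: 1.35 nM GST-tagged NR2E3 final; Dosing: single nominal compound dose of 4.8 µM; Schedule: 5 h incubation at 4 °C; Technique: TR-FRET with europium anti-GST and streptavidin-D2, 340 nm excitation; Controls: biotin wells as high control, 0.6% DMSO wells as low control.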
PG9 binder: binders of HIV-1 gp120 antibody PG9, primary screen, biochemical, TR-FRET; HIV-1 gp120 / PG9 antibody interaction; TR-FRET gp120-PG9 antibody binding; inhibition, % at 6.7 µM; actives 0.43% (n = 360,000); in the data active means inhibition above about 8.5%
NR2E3 ag-2: NR2E3 agonists in two-hybrid cells, primary screen, cell-based, luminescence, CHO-S, Gal4-NCOR/VP16-NR2E3; luciferase; inhibition of corepressor binding, % at 3.98 µM; actives 0.35% (n = 360,000);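 active means inhibition above the mean of all tested compounds plus 3 SD, cut at about 70% in these data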;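 further: 0% = DMSO with NR2E3 transfected cells and 100% = cells lacking NR2E3 construct; higher means lower luciferase signal from less NR2E3 corepressor binding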
Rev-erbA mod: modulators of Rev-erb alpha DNA binding, primary screen, biochemical, FITC-DNA, fluorescence polarization, uHTS. Rev-erbα–FITC-DNA binding, 90 min. activity, % at 10 µM. actives 0.79% (n = 370,000);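 active means activity above about 14%, limit read from the data; passing the limit was not always enough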;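 further: 0% = DMSO wells with 35 nM protein and 100% = DMSO wells with 750 nM protein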
VLA-4 inh: inhibition in human VLA-4 binding assay, primary screen, VLA-4 allosteric modulator project, MLPCN library, flow cytometry, VLA-4 expressing cells | Integrin alpha-4 (Homo sapiens), P13612 | ligand binding flow cytometry | inhibition, % (about 7 µM as worked out from the volumes in the protocol) | actives 0.2% (n = 330,000); in the data active means inhibition above about 50%
NR2E3 ag conf: NR2E3 agonist confirmation in cells, cell-based, luminescence, CHO-S two-hybrid; CHO-S mammalian two-hybrid NR2E3-NCOR, luciferase luminescence; AID 624378, 2012; inhibition, % at 3.98 µM; actives 51% (n = 2,300); shares compounds with NR2E3 ag-2;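 active means average inhibition above a cutoff equal to the mean inhibition of all tested compounds plus one SD, cut at about 70% in these data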;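 further: 0% = DMSO in NR2E3 cells and 100% = DMSO in cells lacking NR2E3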
GAL4-VP16 luc: GAL4-VP16 reporter modulators, confirmation, counter-screen for NR2E3 agonist project, cell-based, luminescence, CHO-S, high throughput; shares compounds with NR2E3 ag-2; CHO-S GAL4-VP16 luciferase reporter; inhibition, % at 3.98 µM; actives 29% (n = 2,300);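 active means mean inhibition above a cutoff equal to the average over all tested compounds plus one standard deviation, cut at about 70% in these data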;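 further: luciferase from a UAS reporter driven by GAL4-VP16 transactivation; 0% = DMSO with VP16-transfected cells and 100% = DMSO with cells lacking VP16; higher means less reporter light so more repression of VP16 activity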
* hit, by the source's call; / = no result shown.

SMILES	NR2E3 ag-1	PG9 binder	NR2E3 ag-2	Rev-erbA mod	VLA-4 inh	NR2E3 ag conf	GAL4-VP16 luc
CSc1ccc(C(=O)C2CCCN(C(=O)CCc3c(C)nn(C)c3C)C2)cc1 (centres undefined)	3	0	56	-2	7	45	43
COc1ccc(CC2C(=O)NC(C)C(=O)N(C)C3Cc4ccc(cc4)Oc4cc(ccc4O)CC(C(=O)NC(C)C(=O)NC(C)C(=O)N2C)N(C)C3=O)cc1 (centres undefined)	/	0	103*	4	/	99*	96*
CC(OC(=O)c1cc(Br)ccc1O)C(=O)Nc1ccc(S(=O)(=O)N2CCCC2)cc1 (centres undefined)	-1	1	52	-1	12	-23	-4
Cc1ccc(NS(=O)(=O)c2ccc(C(=O)N3CCN(S(=O)(=O)c4ccccc4)CC3)cc2)cc1	2	-1	62	1	6	47	22
COc1ccc(C(=O)N(C)[C@H]2C[C@H]3c4[nH]c5cccc(-c6ccccc6)c5c4CCN3C[C@H]2[C@H](C)O)cc1	/	/	/	9	/	/	/
O=S(=O)(Nc1cccnc1Cl)c1ccc(-c2ccccc2)cc1	0	0	64	-2	-46	53	45
COc1ccc(-c2noc(CCCC(=O)N3CCN(c4cc(C)ccc4C)CC3)n2)cc1	/	-1	-68	8	/	/	/
COc1nc(-c2ccc(C)cc2)ccc1-c1noc(-c2ccco2)n1	11	1	-44	0	3	/	/
COc1ccc(-c2cc(C(=O)Nc3cc(C)on3)no2)cc1	2	2	/	0	-3	/	/
O=C1CCC(CNc2ccccc2)N1c1ccccc1 (centres undefined)	/	/	/	-1	/	/	/
CN(C)c1ccc(C=c2c3ccccc3n3c2cc(-c2ccc(Cl)cc2)[n+]3C)cc1	/	-5	7	16	/	/	/
CCNC(=O)Nc1cc(S(=O)(=O)Nc2ccc(OC)cc2)ccc1N1CCOCC1	0	/	85*	/	3	84*	76*
C/C(=N\NC(=O)c1ccccc1-n1cccc1)c1ccccn1	/	-1	-10	0	/	/	/
Cn1nnnc1Sc1ncnc2scc(-c3cccc(F)c3)c12	3	2	48	-1	23	9	30
c1ccc(-c2nnc(SCc3nc4ccccc4[nH]3)n2Cc2ccco2)cc1	2	1	0	-6	-10	/	/
COC(=O)C1=C(C)N(C)C(=NCc2ccc(OC)cc2)NC1c1ccccc1C(F)(F)F (centres undefined)	/	0	/	0	/	/	/
Cc1cc(N2CCN(c3nc4ccccc4s3)CC2)n2ncnc2n1	1	0	73*	4	1	94*	76*
CCN(CC)c1ccc(/C=N/NC(=S)NC)c(O)c1	-6	-13	69	-2	-95	-124	-97
Brc1ccc2ncnc(NCc3ccccc3)c2c1	2	0	65	-1	0	91*	85*
COc1ccc(Cl)cc1NC(=O)CCn1c(=O)oc2ccccc21	0	-1	4	-7	-4	/	/
Cc1ccnc(SCC(=O)Nc2sc3c(c2C#N)CCCC3)n1	2	2	85*	-5	-9	92*	85*
Cc1ccc(-c2cc(C(=O)NN=Cc3ccc(-c4ccccc4)cc3)[nH]n2)cc1	/	/	/	-14	/	/	/
Cn1c(SCc2cccc([N+](=O)[O-])c2)nc2ccccc2c1=O	2	-4	49	-2	0	83*	65
CNc1snc(C)c1C(=O)OCC(=O)Nc1ccc(C)cc1F	/	0	48	6	/	31	39
O=C(CN1CCCc2ccccc21)NCc1ccccc1F	/	/	/	1	/	/	/
SMILES	NR2E3 ag-1	PG9 binder	NR2E3 ag-2	Rev-erbA mod	VLA-4 inh	NR2E3 ag conf	GAL4-VP16 luc
O=C1NC(=S)SC1=Cc1ccccc1Br	/	0	74*	4	/	95*	72*
Cc1ccc(-c2ccc(S(=O)(=O)Nc3cccnc3)cc2)cc1	2	-2	65	2	-3	84*	69
Cc1ccc([C@@H]2CC=C(C(=O)O)[C@H](c3ccc(Br)cc3)N2S(=O)(=O)c2ccc(C)cc2)cc1	/	0	64	-2	18	25	4
COc1ccc(CCOC(=O)c2ccc(N)c([N+](=O)[O-])c2)cc1	4	2	50	-2	-8	26	46
O=C1C=CC2(C=C1)O[C@H](Cc1ccccc1)[C@@H](Cc1ccccc1)O2	/	2	100*	3	/	100*	68
COc1ccc(NC(=O)/C(Cl)=C(/Cl)S(=O)(=O)Cc2ccccc2)cn1	/	-2	83*	-6	/	98*	27
O=C(Nc1ccc(Cn2cccn2)cc1)c1ccc(COc2ccccc2Br)cc1	-4	-1	64	-2	17	86*	-15
NC(=O)c1ccsc1NC(=O)COC(=O)CCc1ccccc1	/	1	-26	1	/	/	/
COc1ccc(NS(=O)(=O)c2ccc(-n3cnnn3)cc2)cc1OC	-2	-4	61	7	4	-5	5
CC1(C)CC(NC(=O)c2ccc(-c3ccc([N+](=O)[O-])cc3)o2)CC(C)(C)N1	3	-2	-1	-5	4	/	/
Cc1cccc(C2(c3cccc(C)c3)CC2C(=O)Nc2ccc([N+](=O)[O-])cc2O)c1 (centres undefined)	-4	1	86*	3	37	74*	67
CNC(=O)C(=O)Nc1ccc(C)cc1C	6	-1	-4	-2	5	/	/
Cc1nn(C)c(C)c1S(=O)(=O)N(CC(=O)NCc1cccs1)c1ccc(C(C)C)cc1	1	3	-45	0	22	/	/
CC(C)N1CCc2c(sc(NC(=O)c3ccc([N+](=O)[O-])o3)c2C(N)=O)C1	2	-24	48	2	-8	84*	50
COc1ccc(N2CCN(CCCNC(=O)CCOC(C)(C)C)CC2)cc1	/	/	/	10	/	/	/
